One assay concerns DU-145. Kind of assay: Cytotoxicity against human DU145 cells assessed as growth inhibition after 48 hrs by MTT assay. In kind it is functional, cell-based. The settings on record: DU-145, 48 h. On the technique in general: Formazan colour is commonly taken as a measure of viable cells.
In the next assay the test system is MDA-MB-231. Kind of assay: Cytotoxicity against human MDA-MB-231 cells assessed as growth inhibition after 48 hrs by MTT assay. It counts as functional, cell-based. The settings on record: MDA-MB-231, 48 h.
The next assay deals with MCF7. Kind of assay: Cytotoxicity against human MCF7 cells assessed as growth inhibition after 48 hrs by MTT assay. In kind it is functional, cell-based. The following applies: MCF7, 48 h.
Assay [1] can be described thus: Cytotoxicity against human MDA-MB-435S cells assessed as growth inhibition after 48 hrs by MTT assay. It counts as functional, cell-based.
For a further assay, the system named is A549. Kind of assay: Cytotoxicity against human A549 cells assessed as growth inhibition after 48 hrs by MTT assay. In kind it is functional, cell-based. The following applies: A549, 48 h.
Assay [2] is described as follows: Cytotoxicity against human PANC1 cells assessed as growth inhibition after 48 hrs by MTT assay. In kind it is functional, cell-based. The following applies: PANC-1, 48 h.
The test system of another assay is SMMC-7721. The assay is described as follows: Cytotoxicity against human SMMC7721 cells assessed as growth inhibition after 48 hrs by MTT assay. The settings on record: SMMC-7721, 48 h. In kind it is functional, cell-based.
The nature of assay [3]: Cytotoxicity against human HL-7702 cells assessed as growth inhibition after 48 hrs by MTT assay. It counts as cell-based. The following applies: L02, 48 h.
Assay [4] has as its target Signal transducer and activator of transcription 3 (Homo sapiens) (UniProt P40763). The assay is described as follows: Inhibition of STAT3 phosphorylation at Y705 in human MDA-MB-435S cells after 12 hrs by Western blot analysis. It counts as cell-based. The procedure, abridged: (§1)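 Cells were exposed for 12 h. Whole-cell lysates were immunoblotted with a Y705-phospho-STAT3-specific antibody and for total STAT3.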

The target of assay [5] is Proto-oncogene tyrosine-protein kinase Src (Homo sapiens) (UniProt P12931). The assay is described as follows: Inhibition of Src phosphorylation in human MDA-MB-231 cells at 1 to 4 uM after 12 hrs by Western blot analysis. In kind it is cell-based. (Immunoblotting shows a protein as a band on a membrane.)
Assay [6] has as its target Signal transducer and activator of transcription 3 (Homo sapiens) (UniProt P40763). Kind of assay: Inhibition of IL-6-induced STAT3 phosphorylation in overnight starved human MDA-MB-231 cells preincubated for 2 hrs followed by IL-6 induction by Western blot analysis. It counts as cell-based. The procedure, abridged: (§2)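 Cells were serum-starved overnight and pretreated with compound for 2 h. They were then stimulated with IL-6. Lysates were immunoblotted for phospho-STAT3.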

Assay [7] has the same target. The assay is described as follows: Inhibition of IL-6-induced STAT3 phosphorylation in overnight starved human MCF7 cells at 2 to 6 uM preincubated for 2 hrs followed by IL-6 induction by Western blot analysis. It counts as cell-based. Put shortly: as §2
The target is the same in assay [8]. Kind of assay: Inhibition of STAT3-mediated luciferase activity in human HeLa cells at 2 uM after 12 hrs by luminescence assay relative to control. It counts as cell-based. Put shortly: (§3)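 HeLa cells, which have constitutive STAT3, were transfected with a STAT3-dependent dual luciferase reporter. Reporter luminescence was measured after compound exposure. Values are mean ± SD of triplicate experiments and are compared with vehicle-treated control.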

Assay [9] has the same target. The assay is described as follows: Inhibition of STAT3 phosphorylation at Y705 in human MCF7 cells after 12 hrs by Western blot analysis. In kind it is cell-based. The procedure, abridged: as §1
Assay [10] has the same target. The assay is described as follows: Inhibition of STAT3-mediated luciferase activity in human HeLa cells at 4 uM after 12 hrs by luminescence assay relative to control. It counts as cell-based. Put shortly:
as §3

Assay [11] deals with Mitogen-activated protein kinase; ERK1/ERK2 (Homo sapiens) (UniProt P27361+P28482). Kind of assay: Inhibition of ERK1/2 phosphorylation in human MDA-MB-231 cells at 1 to 4 uM after 12 hrs by Western blot analysis. In kind it is cell-based.
For assay [12], the target named is Serine/threonine-protein kinase mTOR (Homo sapiens) (UniProt P42345). The assay is described as follows: Inhibition of mTOR phosphorylation in human MDA-MB-231 cells at 1 to 4 uM after 12 hrs by Western blot analysis. In kind it is cell-based.
Assay [13] addresses Signal transducer and activator of transcription 3 (Homo sapiens) (UniProt P40763). The assay is described as follows: Inhibition of STAT3-mediated luciferase activity in human HeLa cells after 12 hrs by luminescence assay. It counts as cell-based. Put shortly: as §3
Assay [14] has the same target. The assay is described as follows: Inhibition of STAT3 phosphorylation at Y705 in human MDA-MB-231 cells after 12 hrs by Western blot analysis. It counts as cell-based. The procedure, abridged:
as §1

Calls of active or inactive are those of the source. The calls are words filed in the database; no cut-off is given here.

Chain of Signal transducer and activator of transcription 3 (Homo sapiens) (P40763 whole entry): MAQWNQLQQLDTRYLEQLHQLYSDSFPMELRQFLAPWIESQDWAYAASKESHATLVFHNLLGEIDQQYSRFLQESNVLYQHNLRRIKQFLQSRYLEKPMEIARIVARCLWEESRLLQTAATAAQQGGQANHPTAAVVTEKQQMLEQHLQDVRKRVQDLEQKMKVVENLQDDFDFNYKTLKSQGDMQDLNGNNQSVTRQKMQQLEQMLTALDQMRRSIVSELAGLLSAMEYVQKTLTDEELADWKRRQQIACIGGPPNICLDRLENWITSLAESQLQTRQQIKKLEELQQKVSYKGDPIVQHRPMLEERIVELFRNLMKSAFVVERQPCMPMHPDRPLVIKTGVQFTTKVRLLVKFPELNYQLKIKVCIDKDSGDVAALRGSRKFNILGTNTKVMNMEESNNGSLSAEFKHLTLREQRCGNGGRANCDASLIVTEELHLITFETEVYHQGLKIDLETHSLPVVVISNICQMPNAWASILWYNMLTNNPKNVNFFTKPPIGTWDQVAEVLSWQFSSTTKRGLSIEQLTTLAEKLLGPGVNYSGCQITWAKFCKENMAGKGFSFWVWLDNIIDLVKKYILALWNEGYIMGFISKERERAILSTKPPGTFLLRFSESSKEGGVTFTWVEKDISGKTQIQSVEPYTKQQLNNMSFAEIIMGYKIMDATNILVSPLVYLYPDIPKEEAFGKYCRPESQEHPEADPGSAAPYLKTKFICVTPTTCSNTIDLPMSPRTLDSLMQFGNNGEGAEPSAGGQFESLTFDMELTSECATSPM
Chain of Mitogen-activated protein kinase; ERK1/ERK2 (Homo sapiens) (P27361 whole entry, looked up): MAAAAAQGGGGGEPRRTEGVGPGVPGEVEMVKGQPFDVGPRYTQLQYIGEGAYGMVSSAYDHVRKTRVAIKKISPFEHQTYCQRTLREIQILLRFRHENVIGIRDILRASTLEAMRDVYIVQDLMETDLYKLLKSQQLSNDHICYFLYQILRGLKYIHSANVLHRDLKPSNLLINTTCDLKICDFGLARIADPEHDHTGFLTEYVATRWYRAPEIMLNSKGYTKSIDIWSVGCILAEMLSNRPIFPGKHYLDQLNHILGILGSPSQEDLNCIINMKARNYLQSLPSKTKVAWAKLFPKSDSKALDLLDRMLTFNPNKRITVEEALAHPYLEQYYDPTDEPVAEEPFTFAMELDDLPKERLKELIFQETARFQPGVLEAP
Chain of Mitogen-activated protein kinase; ERK1/ERK2 (Homo sapiens) (P28482 whole entry, looked up): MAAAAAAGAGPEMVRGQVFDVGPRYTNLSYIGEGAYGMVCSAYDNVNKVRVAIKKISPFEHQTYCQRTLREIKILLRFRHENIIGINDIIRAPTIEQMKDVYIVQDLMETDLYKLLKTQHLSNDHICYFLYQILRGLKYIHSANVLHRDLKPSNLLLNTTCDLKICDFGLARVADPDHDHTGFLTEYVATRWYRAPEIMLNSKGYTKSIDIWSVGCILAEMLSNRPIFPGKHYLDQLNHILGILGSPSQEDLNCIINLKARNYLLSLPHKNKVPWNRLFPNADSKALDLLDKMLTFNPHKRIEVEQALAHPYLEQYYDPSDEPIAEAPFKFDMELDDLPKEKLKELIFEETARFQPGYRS
Chain of Proto-oncogene tyrosine-protein kinase Src (Homo sapiens) (P12931 2-536 limits assumed): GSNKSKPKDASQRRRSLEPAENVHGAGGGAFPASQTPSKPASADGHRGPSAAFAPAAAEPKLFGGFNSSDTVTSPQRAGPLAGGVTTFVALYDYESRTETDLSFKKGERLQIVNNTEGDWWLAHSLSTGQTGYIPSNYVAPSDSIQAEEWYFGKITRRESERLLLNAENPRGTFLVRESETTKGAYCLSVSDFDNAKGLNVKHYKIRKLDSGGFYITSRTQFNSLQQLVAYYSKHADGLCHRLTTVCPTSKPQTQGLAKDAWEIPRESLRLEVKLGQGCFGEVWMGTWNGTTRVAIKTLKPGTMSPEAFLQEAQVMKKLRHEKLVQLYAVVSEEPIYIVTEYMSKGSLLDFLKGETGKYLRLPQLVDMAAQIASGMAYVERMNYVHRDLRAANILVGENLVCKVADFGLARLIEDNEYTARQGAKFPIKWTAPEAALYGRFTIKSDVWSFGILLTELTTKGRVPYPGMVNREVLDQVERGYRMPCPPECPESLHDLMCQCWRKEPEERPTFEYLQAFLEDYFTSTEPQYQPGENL

The IC50 is the concentration that gives 50% inhibition. Consider `CC(C)(C)NC(=O)C1=Cc2cc(Br)ccc2S1(=O)=O`, for which the IC50 in the assay on DU-145 amounted to 1.35 µM; in the assay on MDA-MB-231, 1.34 µM; with MCF7, 1.27 µM; in assay [1], 0.82 µM; in the assay on A549, 2.85 µM; in assay [2], 3.34 µM.
In the case of `CCCCNC(=O)C1=Cc2cc(Br)ccc2S1(=O)=O`, the IC50 came to 3.86 µM in the assay on DU-145 and 2.31 µM with MDA-MB-231.
As for `O=C(Nc1ccccc1)C1=Cc2c(Br)cccc2S1(=O)=O`, the IC50 came to 2.64 µM in the assay with DU-145; 1.74 µM in the assay with MDA-MB-231; 1.73 µM with MCF7; 1.39 µM in assay [1]; 4.09 µM in the assay on A549; 6.67 µM in [2]. Further, the half-maximal inhibitory concentration (IC50) was found to be 2.4 µM with SMMC-7721 and 15 µM in assay [3].
As to `Cc1ccc(NC(=O)C2=Cc3c(Br)cccc3S2(=O)=O)cc1`, the IC50 is 3.03 µM in the assay on DU-145 and 2.46 µM in the assay on MDA-MB-231.
Regarding `O=C(Nc1ccccc1)C1=Cc2cc(Br)ccc2S1(=O)=O`, the results for the IC50 in the assay on DU-145 and with MDA-MB-231 were 2.77 µM and 1.72 µM, respectively.
For `O=C(Nc1cccc(Cl)c1)C1=Cc2c(Br)cccc2S1(=O)=O`, the figures for the IC50 in the assay on DU-145 and in the assay with MDA-MB-231 were 3.39 µM and 2.21 µM, respectively.
Turning to `O=C(C1=Cc2cc(Br)ccc2S1(=O)=O)N1CCCC1`, the IC50 in the assay with DU-145 came to 1.54 µM; with MDA-MB-231 it was 1.27 µM; with MCF7, 1.38 µM; in [1], 0.94 µM; in the assay with A549 it was 3.47 µM; in assay [2], 3.47 µM.
Regarding `Cc1ccc(OC(=O)C2=Cc3c(Br)cccc3S2(=O)=O)cc1`, the IC50 with DU-145 and in the assay with MDA-MB-231 was over 15 µM each time.
For `CCN(CC)C(=O)C1=Cc2cc(Br)ccc2S1(=O)=O`, the half-inhibitory concentration (IC50) with DU-145 is 1.46 µM; with MDA-MB-231, 1.67 µM; in the assay with MCF7 it was 0.89 µM; in assay [1], 1.54 µM; in the assay with A549, 1.58 µM; in [2], 1.94 µM.
As for `O=C(Nc1ccccc1)C1=Cc2ccc(Br)cc2S1(=O)=O`, the IC50 was 2.66 µM in the assay on DU-145 and 1.84 µM with MDA-MB-231.
Take `O=C(Nc1ccc(Cl)cc1)C1=Cc2c(Br)cccc2S1(=O)=O`: the IC50 in the assay on DU-145 worked out at 6.34 µM; in the assay with MDA-MB-231, 3.78 µM.
In the case of `CC1CCCCN1C(=O)C1=Cc2cc(Br)ccc2S1(=O)=O` (stereo unspecified), the IC50 with DU-145 is 0.98 µM; in the assay with MDA-MB-231, 0.95 µM; in the assay with MCF7, 0.99 µM; in assay [1], 0.98 µM; in the assay on A549, 1.3 µM; in [2], 2.14 µM.
Consider `O=C(Nc1ccc2c(c1)C=C(C(=O)N1CCCCC1)S2(=O)=O)c1ccccc1`, for which the IC50 with DU-145 was found to be 2.07 µM; in the assay with MDA-MB-231, 1.68 µM.
Usually inhibition stands for how much of the control response was suppressed. Turning to `O=C(C1=Cc2cc(Br)ccc2S1(=O)=O)N1CCCCC1`, the inhibition result in assay [4] was “Dose-dependent effect”; in [6] it was “Dose-dependent effect”; in assay [8], 14%; in assay [9] it was “Dose-dependent effect”; in assay [10] it was 48%; in [13] it was “Dose-dependent effect”. In assay [14], the inhibition entry was “Dose-dependent effect”. Further, the inhibition entry in assay [5], in assay [11] and in assay [12] was “inactive” throughout. Besides, the inhibition entry in assay [7] was “Active”.
`O=C(Nc1ccccc1)C1=Cc2cc([N+](=O)[O-])ccc2S1(=O)=O`: the IC50 was found to be 5.19 µM in the assay on DU-145 and 3.04 µM in the assay with MDA-MB-231.
Consider `O=C(NC1CCCCC1)C1=Cc2cc(Br)ccc2S1(=O)=O`, for which the IC50 in the assay on DU-145 and in the assay with MDA-MB-231 was 5.73 µM each time.
As for `CC(C)NC(=O)C1=Cc2cc(Br)ccc2S1(=O)=O`, the IC50 in the assay with DU-145 amounted to 2.17 µM; in the assay with MDA-MB-231, 1.09 µM; with MCF7, 1.24 µM; in assay [1] it was 0.93 µM; in the assay with A549, 2.97 µM; in [2], 5.05 µM. The IC50 amounted to 2.4 µM in the assay on SMMC-7721 and 15 µM in assay [3].
In the case of `CN(C(=O)C1=Cc2cc(Br)ccc2S1(=O)=O)c1ccccc1`, the IC50 in the assay on DU-145 worked out at 1.26 µM; in the assay with MDA-MB-231 it was 0.88 µM; in the assay on MCF7, 1.13 µM; in assay [1] it was 0.95 µM; with A549, 2.08 µM; in [2], 4.38 µM.
With `O=C(Nc1ccccc1)C1=Cc2cc(NC(=O)c3ccccc3)ccc2S1(=O)=O`, the concentration for half-maximal inhibition (IC50) with DU-145 amounted to 6.21 µM; in the assay on MDA-MB-231, 3.21 µM.
Regarding `O=[N+]([O-])c1ccc2c(c1)S(=O)(=O)C=C2`, the inhibition entry in assay [4], in assay [9] and in assay [14] was “Active” throughout. Moreover, the IC50 in the assay with DU-145 came out at 2.5 µM; in the assay with MDA-MB-231, 1.56 µM; in the assay on MCF7, 2.16 µM; in [1], 1.87 µM; with A549 it was 2.5 µM; in [2] it was 2.9 µM. This molecule also returned an inhibition in assay [10] of 36%.
For the molecule `CC1CCCN(C(=O)C2=Cc3cc(Br)ccc3S2(=O)=O)C1` (stereo unspecified), the IC50 was determined as 1.41 µM in the assay on DU-145; 1.07 µM with MDA-MB-231; 1.26 µM in the assay with MCF7; 1.37 µM in assay [1]; 1.94 µM in the assay on A549; 2.98 µM in assay [2].
On to `O=C(C1=Cc2cc(Br)ccc2S1(=O)=O)N1CCOCC1`, for which the IC50 is 1.91 µM in the assay with DU-145; 1.04 µM in the assay on MDA-MB-231; 1.05 µM in the assay with MCF7; 0.8 µM in assay [1]; 2.31 µM in the assay on A549; 3.95 µM in assay [2].

The record behind these values is ChEMBL document CHEMBL3632496, “Novel 2-Carbonylbenzo[b]thiophene 1,1-Dioxide Derivatives as Potent Inhibitors of STAT3 Signaling Pathway” (ACS Med Chem Lett, 2015).
